Measured values published in ChEMBL document CHEMBL1138564, “Microwave-induced synthesis and anti-microbial activities of 7,10,11,12-tetrahydrobenzo[c]acridin-8(9H)-one derivatives” (2009).
Converted amounts (≈) assume the structure as drawn. The source made the active and inactive calls. No cut-off for these calls is given here.

Experiments:
Format in all cases: functional
Trichoderma viride [1] = assay: Antimicrobial activity against Trichoderma viride NCIM 1195 at 500 ug/disk after 72 hrs by disk diffusion method; details: NCIM 1195, 72 h, read-out: DIZ
Outline: (§1)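 Fungal disc diffusion. 100 µl of suspension at 10⁶ CFU/ml was spread on Sabouraud's dextrose agar. Discs carrying test compound in DMSO were applied, with a DMSO-only disc as negative control. Plates were incubated at 27 °C for 72 h, and the zone of inhibition diameter was measured.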

Aspergillus fumigatus [2] = assay: Antimicrobial activity against Aspergillus fumigatus NCIM 902 at 1000 ug/disk after 72 hrs by disk diffusion method
Outline: (§2)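 Disc diffusion on Sabouraud's dextrose agar. 100 µl of fungal suspension at 10⁶ CFU/ml is spread on the plate. Discs carry test compounds at two loadings in DMSO; DMSO alone is the negative control. Clotrimazole disc is the positive reference. Plates are incubated at 27 °C for 72 h, and the zone of inhibition diameter is measured.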

Aspergillus parasiticus [3] = assay: Antimicrobial activity against Aspergillus parasiticus NCIM 904 after 72 hrs by serial dilution method; details: NCIM 904, 72 h
Outline: (§3)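 MIC by broth dilution in Sabouraud's dextrose broth, only for fungi sensitive in disc diffusion. Two-fold serial dilutions of compounds are made in 1 ml broth per tube, range 3.9 to 1000. Inoculated tubes are incubated at 27 °C for 72 h.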

Lipomyces lipofer [4] = assay: Antimicrobial activity against Lipomyces lipofer NCIM 3252 at 500 ug/disk after 72 hrs by disk diffusion method; outline: as §2
Aliivibrio fischeri [5] = assay: Antimicrobial activity against Vibrio fischeri NCIM 2154 at 500 ug/disk after 24 hrs by disk diffusion method; details: NCIM 2154, 24 h, read-out: DIZ
Outline: (§4)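 Disc diffusion. 100 µl of bacterial suspension at 10⁸ CFU/ml was spread on Mueller–Hinton agar. Discs loaded with test compound dissolved in DMSO were placed on the lawn, with a DMSO-only disc as negative control. Plates were incubated at 37 °C for 24 h, and the inhibition zone diameter was measured.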

Aspergillus flavus [6] = assay: Antimicrobial activity against Aspergillus flavus NCIM 902 at 1000 ug/disk after 72 hrs by disk diffusion method; details: NCIM 902, 72 h, read-out: DIZ; outline: as §2
Staphylococcus [7] = assay: Antimicrobial activity against Staphylococcus albus NCIM 2178 at 500 ug/disk after 24 hrs by disk diffusion method; outline: as §4
Staphylococcus [8] = assay: Antimicrobial activity against Staphylococcus albus NCIM 2178 at 1000 ug/disk after 24 hrs by disk diffusion method; outline: as §4
Penicillium chrysogenum [9] = assay: Antimicrobial activity against Penicillium chrysogenum NCIM 707 at 1000 ug/disk after 72 hrs by disk diffusion method; outline: as §2
Pseudomonas aeruginosa = assay: Antimicrobial activity against Pseudomonas aeruginosa NCIM 2200 at 500 ug/disk after 24 hrs by disk diffusion method; outline: as §4
Rhodotorula mucilaginosa = assay: Antimicrobial activity against Rhodotorula rubra NCIM 3174 at 500 ug/disk after 72 hrs by disk diffusion method; details: NCIM 3174, 72 h, read-out: DIZ; outline: as §1
Aliivibrio fischeri [10] = assay: Antimicrobial activity against Vibrio fischeri NCIM 2154 after 24 hrs by serial dilution method; details: NCIM 2154, 24 h
Klebsiella aerogenes = assay: Antimicrobial activity against Klebsiella aerogenes NCIM 2239 at 500 ug/disk after 24 hrs by disk diffusion method
Outline: (§5)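 Disc diffusion on Mueller–Hinton agar. 100 µl of bacterial suspension at 10⁸ CFU/ml is spread on the plate. Discs carry test compounds at two loadings, dissolved in DMSO; DMSO alone serves as negative control. Ofloxacin disc is the positive reference. Plates are incubated at 37 °C for 24 h, and the inhibition zone diameter is measured.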

Bacillus cereus [11] = assay: Antimicrobial activity against Bacillus cereus NCIM 2155 at 500 ug/disk after 24 hrs by disk diffusion method; outline: as §5
Aspergillus fumigatus [12] = assay: Antimicrobial activity against Aspergillus fumigatus NCIM 902 at 500 ug/disk after 72 hrs by disk diffusion method; outline: as §2
Proteus vulgaris [13] = assay: Antimicrobial activity against Proteus vulgaris NCIM 2027 at 1000 ug/disk after 24 hrs by disk diffusion method; outline: as §5
Escherichia coli [14] = assay: Antimicrobial activity against Escherichia coli NCIM 2065 after 24 hrs by serial dilution method; details: NCIM 2065, 24 h
Outline: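 Broth dilution MIC in nutrient broth, run only for organisms found sensitive in disc diffusion. Compounds are two-fold serially diluted in 1 ml sterile broth per tube, spanning 3.9 to 1000. Inoculated tubes are incubated at 37 °C for 24 h.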

Bacillus subtilis = assay: Antimicrobial activity against Bacillus subtilis NCIM 2063 at 500 ug/disk after 24 hrs by disk diffusion method; details: NCIM 2063, 24 h, read-out: DIZ; outline: as §5
Aspergillus flavus [15] = assay: Antimicrobial activity against Aspergillus flavus NCIM 902 after 72 hrs by serial dilution method; details: NCIM 535, 72 h, in the assay text read “NCIM 535” for “NCIM 902”; outline: as §3
Lipomyces lipofer [16] = assay: Antimicrobial activity against Lipomyces lipofer NCIM 3252 at 1000 ug/disk after 72 hrs by disk diffusion method; outline: as §2
Salmonella typhimurium = assay: Antimicrobial activity against Salmonella Typhimurium NCIM 2501 at 1000 ug/disk after 24 hrs by disk diffusion method; outline: as §4
[17] = tested on: Rhodococcus corynebacterioides; assay: Antimicrobial activity against Corynebacterium rubrum NCIM 2252 at 1000 ug/disk after 24 hrs by disk diffusion method; details: Rhodococcoides corynebacterioides, NCIM 2252, 24 h; read-out: DIZ; outline: as §5
Aspergillus flavus [18] = assay: Antimicrobial activity against Aspergillus flavus NCIM 902 at 500 ug/disk after 72 hrs by disk diffusion method; details: NCIM 902, 72 h, read-out: DIZ; outline: as §2
Aspergillus parasiticus [19] = assay: Antimicrobial activity against Aspergillus parasiticus NCIM 904 at 500 ug/disk after 72 hrs by disk diffusion method; details: NCIM 904, 72 h, read-out: DIZ; outline: as §2
Trichoderma viride [20] = assay: Antimicrobial activity against Trichoderma viride NCIM 1195 after 72 hrs by serial dilution method; details: NCIM 1195, 72 h
Outline: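 MIC by broth dilution in Sabouraud's dextrose broth, run only on fungi found sensitive in the disc assay. Twofold serial dilutions were made in 1 ml broth per tube, covering 3.9 to 1000. Inoculated tubes were incubated at 27 °C for 72 h.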

Escherichia coli [21] = assay: Antimicrobial activity against Escherichia coli NCIM 2065 at 1000 ug/disk after 24 hrs by disk diffusion method; details: NCIM 2065, 24 h, read-out: DIZ; outline: as §5
Escherichia coli [22] = assay: Antimicrobial activity against Escherichia coli NCIM 2065 at 500 ug/disk after 24 hrs by disk diffusion method; outline: as §5
Bacillus cereus [23] = assay: Antimicrobial activity against Bacillus cereus NCIM 2155 at 1000 ug/disk after 24 hrs by disk diffusion method; outline: as §5
[24] = tested on: Rhodococcus corynebacterioides; assay: Antimicrobial activity against Corynebacterium rubrum NCIM 2252 at 500 ug/disk after 24 hrs by disk diffusion method; details: Rhodococcoides corynebacterioides, NCIM 2252, 24 h; read-out: DIZ; outline: as §5
Penicillium chrysogenum [25] = assay: Antimicrobial activity against Penicillium chrysogenum NCIM 707 at 500 ug/disk after 72 hrs by disk diffusion method; outline: as §2
Proteus vulgaris [26] = assay: Antimicrobial activity against Proteus vulgaris NCIM 2027 at 500 ug/disk after 24 hrs by disk diffusion method; outline: as §5
Trichoderma viride [27] = assay: Antimicrobial activity against Trichoderma viride NCIM 1195 at 1000 ug/disk after 72 hrs by disk diffusion method; details: NCIM 1195, 72 h, read-out: DIZ; outline: as §1

| SMILES | zone of inhibition at 500 µg/disc (Trichoderma viride [1]) | MIC (Aspergillus parasiticus [3]) | zone of inhibition at 500 µg/disc (Aliivibrio fischeri [5]) | zone of inhibition at 1000 µg/disc (Aspergillus flavus [6]) | zone of inhibition at 500 µg/disc (Rhodotorula mucilaginosa) | MIC (Aliivibrio fischeri [10]) | diameter of the inhibition zone (DIZ) (Aspergillus fumigatus [12]) | MIC (Escherichia coli [14]) | zone of inhibition at 500 µg/disc (Bacillus subtilis) | MIC (Aspergillus flavus [15]) | zone of inhibition at 1000 µg/disc [17] | zone of inhibition at 500 µg/disc (Aspergillus flavus [18]) | zone of inhibition at 500 µg/disc (Aspergillus parasiticus [19]) | MIC (Trichoderma viride [20]) | zone of inhibition at 1000 µg/disc (Escherichia coli [21]) | zone of inhibition at 500 µg/disc [24] | diameter of the inhibition zone (DIZ) (Penicillium chrysogenum [25]) | zone of inhibition at 1000 µg/disc (Trichoderma viride [27]) | also measured |
| --- | --- | --- | --- | --- | --- | --- | --- | --- | --- | --- | --- | --- | --- | --- | --- | --- | --- | --- | --- |
| O=C1CCCC2=C1C(c1ccccc1Cl)c1ccc3ccccc3c1N2 (centres undefined) | 9 mm | 62.5 µg/mL (≈ 174 µM) | 7 mm | 9 mm | 13 mm | 125 µg/mL (≈ 347 µM) | inactive | 125 µg/mL (≈ 347 µM) | 7 mm | 62.5 µg/mL (≈ 174 µM) | 8 mm | 7 mm | 8 mm | 62.5 µg/mL (≈ 174 µM) | 8 mm | 7 mm | inactive | 10 mm | zone of inhibition at 1000 µg/disc (Aspergillus fumigatus [2]; NCIM 902, 72 h, read-out: DIZ): 9 mm; diameter of the inhibition zone (DIZ) (Lipomyces lipofer [4]): inactive; diameter of the inhibition zone (DIZ) (Staphylococcus [7]): inactive; diameter of the inhibition zone (DIZ) (Staphylococcus [8]): inactive; diameter of the inhibition zone (DIZ) (Penicillium chrysogenum [9]): inactive; diameter of the inhibition zone (DIZ) (Pseudomonas aeruginosa): inactive; diameter of the inhibition zone (DIZ) (Klebsiella aerogenes): inactive; diameter of the inhibition zone (DIZ) (Bacillus cereus [11]): inactive; diameter of the inhibition zone (DIZ) (Proteus vulgaris [13]): inactive; diameter of the inhibition zone (DIZ) (Lipomyces lipofer [16]): inactive; diameter of the inhibition zone (DIZ) (Salmonella typhimurium; Salmonella enterica subsp. enterica serovar Typhimurium): inactive; diameter of the inhibition zone (DIZ) (Escherichia coli [22]): inactive; diameter of the inhibition zone (DIZ) (Bacillus cereus [23]): inactive; diameter of the inhibition zone (DIZ) (Proteus vulgaris [26]): inactive |
| CC1(C)CC(=O)C2=C(C1)Nc1c(ccc3ccccc13)C2c1ccc(O)cc1 (centres undefined) | 10 mm | 7.8 µg/mL (≈ 21.1 µM) | 7 mm | 12 mm | 21 mm | 125 µg/mL (≈ 338 µM) | inactive | 31.2 µg/mL (≈ 84.4 µM) | 7 mm | 31.2 µg/mL (≈ 84.4 µM) | 10 mm | 9 mm | 12 mm | 31.2 µg/mL (≈ 84.4 µM) | 12 mm | 7 mm | inactive | 12 mm | diameter of the inhibition zone (DIZ) (Aspergillus fumigatus [2]): inactive; zone of inhibition at 500 µg/disc (Lipomyces lipofer [4]; NCIM 3252, 72 h, read-out: DIZ): 7 mm; zone of inhibition at 500 µg/disc (Staphylococcus [7]; NCIM 2178, 24 h, read-out: DIZ): 7 mm; zone of inhibition at 1000 µg/disc (Staphylococcus [8]; NCIM 2178, 24 h, read-out: DIZ): 8 mm; zone of inhibition at 1000 µg/disc (Penicillium chrysogenum [9]; NCIM 707, 72 h, read-out: DIZ): 9 mm; zone of inhibition at 500 µg/disc (Pseudomonas aeruginosa; NCIM 2200, 24 h, read-out: DIZ): 7 mm; zone of inhibition at 500 µg/disc (Klebsiella aerogenes; NCIM 2239, 24 h, read-out: DIZ): 9 mm; zone of inhibition at 500 µg/disc (Bacillus cereus [11]; NCIM 2155, 24 h, read-out: DIZ): 9 mm; zone of inhibition at 1000 µg/disc (Proteus vulgaris [13]; NCIM 2027, 24 h, read-out: DIZ): 9 mm; zone of inhibition at 1000 µg/disc (Lipomyces lipofer [16]; NCIM 3252, 72 h, read-out: DIZ): 10 mm; zone of inhibition at 1000 µg/disc (Salmonella typhimurium; Salmonella enterica, NCIM 2501, 24 h, read-out: DIZ): 11 mm; zone of inhibition at 500 µg/disc (Escherichia coli [22]; NCIM 2065, 24 h, read-out: DIZ): 7 mm; zone of inhibition at 1000 µg/disc (Bacillus cereus [23]; NCIM 2155, 24 h, read-out: DIZ): 11 mm; zone of inhibition at 500 µg/disc (Proteus vulgaris [26]; NCIM 2027, 24 h, read-out: DIZ): 7 mm |
